Bioassay records from PubChem.
SIAE inh: human SIAE inhibition, primary screen | SIAE FP-Rh probe binding, fluorescence polarization | inhibition, % at 9.66 µM | actives 0.69% (n = 370,000) | AID 1053197;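 active = inhibition above a cutoff: mean of compounds within the control limits plus 3 SD of those, cut at about 17% in these data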
TCR-CD3 inh: human TCR-CD3 binding inhibition | TAMRA-labeled TCR probe fluorescence, biochemical | inhibition, % at 9.4 µM | actives 0.37% (n = 360,000); in the data active = inhibition above about 19%;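 note: recombinant mutant TCR 2C K166C tagged with TAMRA read by polarization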
PRMT1 FP inh: inhibitors of human PRMT1 | Q99873 | recombinant PRMT1, activity-based probe fluorescence polarization | inhibition, % at 2.79 µM | actives 1.3% (n = 370,000) | AID 652257;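 active = inhibition above about 21% made by adding two undisclosed values, limit read from the data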
mABHD4 FP: inhibitors of mouse ABHD4. inhibition, % at 8.92 µM. purified mABHD4, FP-Rh probe fluorescence polarization. AID 720543. actives 0.54% (n = 370,000);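 active = inhibition exceeding the mean over every tested compound plus 3 SD, cut at about 30% in these data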
Target sequence (Q8VD66 whole entry, looked up): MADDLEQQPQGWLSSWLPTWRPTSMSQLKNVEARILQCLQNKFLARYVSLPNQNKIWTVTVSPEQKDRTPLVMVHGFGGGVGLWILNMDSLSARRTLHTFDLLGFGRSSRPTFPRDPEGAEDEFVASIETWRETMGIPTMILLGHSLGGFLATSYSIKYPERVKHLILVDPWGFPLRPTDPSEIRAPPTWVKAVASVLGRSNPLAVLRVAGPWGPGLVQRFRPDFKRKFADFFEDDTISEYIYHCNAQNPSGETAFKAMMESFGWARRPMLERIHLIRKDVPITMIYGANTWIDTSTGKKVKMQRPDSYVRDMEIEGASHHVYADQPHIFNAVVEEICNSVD
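Assay system: Wild-type mouse ABHD4 protein | Medium: HEPES pH 7.0 buffer, 150 mM NaCl, 0.01% Pluronic F-127 | Incubation: Enzyme–compound pre-incubation 45 min, then probe 60 min, both 25 °C | Technique: Fluorescence polarization with parallel and perpendicular emission, 525/598 nm | Evaluation: % inhibition of FP-Rh probe binding versus controls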
HTRA1 inhibitor: inhibitors of human serine peptidase HTRA1; Q92743; recombinant HTRA1, FP-rhodamine activity-based probe, fluorescence polarization; inhibition, % at 5.96 µM; actives 0.5% (n = 340,000); AID 504803; in the data active = inhibition above about 36%
PRMT1 confirm: PRMT1 (human) inhibition, FP confirmation; shares compounds with PRMT1 FP inh; actives 42% (n = 3,300); recombinant His-PRMT1, activity-based probe fluorescence polarization; inhibition, % at 2.79 µM;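 active = mean inhibition across replicates above the hit cutoff derived for the earlier primary screen, cut at about 22% in these data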
Of the large screens only hits and unclear results are named; the others gave an inactive call (follow-up assays come after a bar, where shown). This is a sample that favours compounds with a hit; in the whole collection about 2.6% have one here.

CCOC(=O)C1(c2ccccc2)SC(C(=O)OCC)(c2ccccc2)S1 (stereo not given)	PRMT1 FP inh 71 | PRMT1 confirm 59
CCOC(=O)c1c(-c2ccc(C)o2)csc1NC(=S)NC(=O)N(C)C	PRMT1 FP inh 80 | PRMT1 confirm inactive
COc1ccc(-n2ccnc(SCC(=O)NCc3ccccc3Cl)c2=O)cc1	PRMT1 FP inh 88 | PRMT1 confirm inactive
O=C(CSS(=O)(=O)O)N1CCN(C(=O)c2ccoc2)CC1	PRMT1 FP inh 44.6 | PRMT1 confirm 29.5
Cc1ccc2c(c1)N(CCCC(=O)N(C)Cc1ccccc1F)C(=O)CO2	none (no result: TCR-CD3 inh, HTRA1 inhibitor)
CCS(=O)(=O)Nc1ccc2c(c1)C(=O)N(C)[C@@H]1CC[C@H](CC(=O)OC)O[C@H]1CO2	none (no result: TCR-CD3 inh, HTRA1 inhibitor)
O=c1cc(-c2ccccc2)[nH]n1-c1ccccc1	none
O=C(Nc1ccc(F)cc1)OCc1cn(Cc2cccc(F)c2)nn1	none (no result: TCR-CD3 inh, HTRA1 inhibitor)
CC(=O)c1c(N2CCN(C(=O)c3ccco3)CC2)nc(=S)n(-c2ccccc2)c1C	PRMT1 FP inh 36.1 | PRMT1 confirm 39.0
COC(=O)/C(C#N)=C/c1c(N2CCN(c3ccccc3)CC2)nc2c(C)cccn2c1=O	PRMT1 FP inh 26 | PRMT1 confirm inactive
C[n+]1c(-c2ccccc2)sc([S-])c1-c1ccccc1	PRMT1 FP inh 51 (no result: HTRA1 inhibitor) | PRMT1 confirm inactive
O=C(NCC(c1ccco1)N1CCCCC1)C(c1ccccc1)c1ccccc1 (stereo not given)	none
Cc1ccc(S(=O)(=O)CCC(=O)c2ccc(O)cc2O)cc1	PRMT1 FP inh 34.7 | PRMT1 confirm inactive
O=C(CNC(=O)c1cccs1)NCC(=O)OCC(=O)c1ccc([N+](=O)[O-])cc1	PRMT1 FP inh 69.6 | PRMT1 confirm 40.7
CCOc1cc(C2C(C#N)=C(N)OC(C)=C2C(C)=O)cc(Br)c1O (stereo not given)	PRMT1 FP inh 26.0 | PRMT1 confirm 28.3
c1ccc(-c2nc(-c3ccco3)cs2)nc1	PRMT1 FP inh 50.8 | PRMT1 confirm inactive
Cc1ccc(C(=O)Nc2cccc(C(F)(F)F)c2)cc1NC(=O)c1c[nH]c2cc(C(F)(F)F)ccc2c1=O	none
COc1ccc(N2C(=O)CC(NC3CC3)C2=O)cc1 (stereo not given)	PRMT1 FP inh 31.7 | PRMT1 confirm inactive
COCCN(C(=O)CCCc1nc2ccccc2s1)c1c(N)n(CC(C)C)c(=O)[nH]c1=O	PRMT1 FP inh 36 | PRMT1 confirm 27
NCCSC1CC(=O)N(Cc2ccc(F)cc2)C1=O (stereo not given)	PRMT1 FP inh 27.1 | PRMT1 confirm inactive
Cc1ccc2nc(N(CCCN(C)C)C(=O)c3ccc4ncsc4c3)sc2c1	PRMT1 FP inh 28.2 | PRMT1 confirm inactive
O=C(O)CSC1CC(=O)N(c2cccc(Cl)c2)C1=O (stereo not given)	none
CN(C)S(=O)(=O)c1cccc(NC(=O)COC(=O)/C=C/c2ccco2)c1	none
CCOC(=O)[C@@]12CCCC3=C1N(CCC3)C(=O)[C@H]2CC(=O)NCC1CCCCC1	none (no result: TCR-CD3 inh, HTRA1 inhibitor)
COCCSc1ccccc1C(=O)Nc1cc(C)on1	PRMT1 FP inh 26 | PRMT1 confirm 22
CCCCCN1CCCCC(NC(=O)c2ccc(C)cc2)C1=O (stereo not given)	none (no result: TCR-CD3 inh, HTRA1 inhibitor)
O=C1C=CC(=O)N1CCCCCCN1C(=O)C=CC1=O	PRMT1 FP inh 93.2 (no result: HTRA1 inhibitor) | PRMT1 confirm 90.1
O=S1(=O)c2ccc(Br)cc2OC[C@@H](Cc2ccccc2)N1Cc1cn(CC2CCCCC2)nn1	none (no result: TCR-CD3 inh, HTRA1 inhibitor)
COc1ccc(C(=O)/C=C/C(=O)N(CC(=O)NC2CCCCC2)CC2CCCO2)c(O)c1 (stereo not given)	PRMT1 FP inh 34 | PRMT1 confirm 41
CNC(=O)/C=C1\NC(C)(C)Cc2ccccc21	PRMT1 FP inh 40.9 | PRMT1 confirm 55.1
CCOC(=O)c1c(-c2ccc(C)o2)csc1NC(=O)CSc1ncn[nH]1	PRMT1 FP inh 33 | PRMT1 confirm inactive
C[C@H](O)[C@@H]1CN2CCc3ccc(N4CCOCC4)cc3[C@@H]2C[C@@H]1N(C)C(=O)c1ccccc1F	none (no result: TCR-CD3 inh, HTRA1 inhibitor)
CC(C)CN1C(=O)[C@@]2(CC(=O)N(C)C2c2ccccc2)c2cc(-n3cc(CCc4ccccc4)nn3)ccc21 (stereo not given in full)	none (no result: TCR-CD3 inh, HTRA1 inhibitor)
O=c1ccsn1Cc1ccccc1	PRMT1 FP inh 37 | PRMT1 confirm 44
CCCOC(=O)c1c(N)sc2c1CCC2	none
CCCCCCNC(=O)c1cc(-c2ccco2)nc2ccccc12	PRMT1 FP inh 42.2 | PRMT1 confirm inactive
O=C(CCc1ccccc1)NN1C(=O)C2C3C=CC(O3)C2C1=O (stereo not given)	PRMT1 FP inh 57 | PRMT1 confirm inactive
CCN(CC)C(=O)CSc1nnc([C@@H](NC(=O)OC(C)(C)C)C(C)C)o1	none
Nc1c(C(=O)N/N=C/c2cccnc2)oc2nc(-c3ccco3)cc(-c3ccco3)c12	PRMT1 FP inh 45.7 (no result: HTRA1 inhibitor) | PRMT1 confirm inactive
